Results taken from paper PMC3993885 (Journal of Natural Products, 2014).

Columns and labels:
Xanthomonas oryzae = details: cited from earlier work
dicotyledons = details: cited from earlier work
[1] = test system: TNF-α-induced NF-κB activity; format: cell-based, human; details: at 50 μM; TNF-α 2 ng/mL, 6 h
[2] = Chemical stability of 2 monitored by 1H and 13C NMR; format: physicochemical; details: in DMSO-d6 at room temperature (20 °C), after a month
Procedure, shortened: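 1D 1H and 13C spectra were recorded at 400 MHz or 500 MHz. Conversion was judged from a second set of NMR signals assigned to the C-8′ dehydration product.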

HEK293 cell line = experiment: Cytotoxicity / survival in HEK293 cells, same conditions as the NF-κB assay; format: cell-based, human

| Molecule | growth inhibition of Xanthomonas oryzae (Xanthomonas oryzae) | herbicidal activity (dicotyledons) | toxicity toward dicotyledons (dicotyledons) | NF-κB % inhibition [1] [%] | conversion of 2 to 2a (dehydration at C-8′) [2] [%] | NF-κB % survival (HEK293 cell line; % survival at a concentration of 50 μM) [%] | IC50 (HEK293 cell line; read-out: HEK293 cell line cytotoxicity IC50, same conditions as the NF-κB assay) [µM] |
| --- | --- | --- | --- | --- | --- | --- | --- |
| C/C=C(\CO)C(=O)O[C@H]1[C@H](O)[C@@H](C(=O)OC)O[C@@H]2C[C@H]3O[C@@H](n4cnc5c(N)ncnc54)[C@H](OC)[C@H]3O[C@]21O [Compound 4, Herbicidin A] | significantly inhibited the growth | herbicidal | selectively toxic |  |  |  |  |
| 9′-deoxy-8′,8′-dihydroxyherbicidin B [Compound 2] |  |  |  | 96.2 ± 4.9 | ~70 | 45.1 ± 5.7 | 13.7 ± 3.3 |
| aureonucleomycin [Compound 9] | significantly inhibited the growth | herbicidal | selectively toxic |  |  |  |  |
| COC(=O)[C@H]1O[C@@H]2C[C@H]3O[C@@H](n4cnc5c(N)ncnc54)[C@H](OC)[C@H]3O[C@@]2(O)[C@@H](O)[C@@H]1O [Compound 5, Herbicidin B] | significantly inhibited the growth | herbicidal | selectively toxic |  |  |  |  |
